NR2E3 ag-1: agonists of human nuclear receptor NR2E3. GST-NR2E3/biotin-RetCOR TR-FRET, 1536-well. inhibition of corepressor binding, % at 4.78 µM. actives 0.12% (n = 320,000). AID 2300;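 active means percent inhibition above the cutoff of mean plus 3 SD of all tested compounds, set per screening campaign, cut at about 20% in these data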
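System: GST-NR2E3 and biotin-RetCOR proteins; probe or stimulus: 7 nM biotin-RetCOR; doses: compound at 4.8 µM, single dose; schedule: Compound–protein incubation for 5 h at 4 °C; detection: time-resolved FRET; read-out: percent inhibition; controls: biotin wells as high control, 0.6% DMSO wells as low control; format: 1536-well plates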
NR2E3 ag-2: agonists of human NR2E3 nuclear receptor; Q9Y5X4; CHO-S Gal4-NCOR/VP16-NR2E3 two-hybrid, luciferase; inhibition of corepressor binding, % at 3.98 µM; actives 0.35% (n = 360,000); AID 602229;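 active means inhibition above the mean of all tested compounds plus 3 SD, cut at about 70% in these data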;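 further: higher means lower luciferase signal from less NR2E3 corepressor binding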
Rev-erbA mod: Rev-erb alpha (human) modulation; Rev-erbα–FITC-DNA binding, fluorescence polarization, 90 min; activity, % at 10 µM; actives 0.79% (n = 370,000); AID 1259318;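 active means activity above about 14%, limit read from the data; passing the limit was not always enough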
Target sequence (P20393 whole entry, looked up): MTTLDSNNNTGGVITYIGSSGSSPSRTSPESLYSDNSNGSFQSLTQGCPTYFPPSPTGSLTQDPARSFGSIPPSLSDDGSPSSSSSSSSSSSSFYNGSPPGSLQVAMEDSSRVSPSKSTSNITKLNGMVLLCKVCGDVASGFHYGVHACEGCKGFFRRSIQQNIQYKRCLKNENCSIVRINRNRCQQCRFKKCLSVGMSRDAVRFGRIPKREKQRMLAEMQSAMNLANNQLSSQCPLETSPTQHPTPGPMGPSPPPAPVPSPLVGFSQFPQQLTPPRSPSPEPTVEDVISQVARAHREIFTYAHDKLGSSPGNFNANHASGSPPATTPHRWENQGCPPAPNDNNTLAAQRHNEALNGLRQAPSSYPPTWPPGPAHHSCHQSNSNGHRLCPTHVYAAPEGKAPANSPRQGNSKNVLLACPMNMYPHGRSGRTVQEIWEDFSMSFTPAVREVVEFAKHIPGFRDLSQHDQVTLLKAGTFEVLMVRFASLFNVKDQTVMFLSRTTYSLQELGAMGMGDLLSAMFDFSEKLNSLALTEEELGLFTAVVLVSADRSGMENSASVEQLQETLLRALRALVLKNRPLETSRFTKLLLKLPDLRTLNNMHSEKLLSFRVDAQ
PG9 binder: small molecules binding HIV-1 gp120 antibody PG9; TR-FRET gp120-PG9 antibody binding; inhibition, % at 6.7 µM; actives 0.43% (n = 360,000); in the data active means inhibition above about 8.5%
PG9 binder conf: confirmation of small molecules binding HIV-1 gp120 antibody PG9 | inhibition, % at 6.7 µM | TR-FRET PG9 antibody binding, biochemical | shares compounds with PG9 binder | AID 651571 | actives 90% (n = 1,500); in the data active means inhibition above about 9%
PGV04 counter: binds control antibody PGV04 in PG9 binder counter-screen; shares compounds with PG9 binder; TR-FRET PGV04 antibody-gp120 binding, biochemical; inhibition, % at 6.7 µM; actives 95% (n = 1,500); AID 651604; in the data active means inhibition above about 9.5%
PG9 bind DR: small molecules binding HIV-1 gp120 antibody PG9; shares compounds with PG9 binder; TR-FRET PG9 antibody-gp120 binding inhibition; IC50, µM; 95 tested, under 10 active; AID 651848; in the data active means IC50 below about 10 µM
PGV04 DR counter: binds control antibody PGV04 in PG9 counter-screen; shares compounds with PG9 binder; TR-FRET binding to control antibody PGV04; IC50, µM; actives 20% (n = 95); AID 651937
PG126 binding DR: PG126 binding, dose response counter-screen. shares compounds with PG9 binder. TR-FRET binding to antibody PG126, counterscreen. IC50, µM. actives 20% (n = 95)
Rev-erbA confirm: confirmation of modulators of human Rev-erb alpha DNA binding. activation, % at 25 µM. AID 1259319. shares compounds with Rev-erbA mod. Rev-erb alpha FITC-DNA binding, fluorescence polarization, 90 min. actives 61% (n = 3,000);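 active means activation at or above a set limit, or at least 3 SD above the negative control mean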
RORg DNA counter: counter-screen for Rev-erb alpha modulators: RORgamma DNA binding | actives 8% (n = 910) | purified RORgamma protein-FITC-DNA binding, fluorescence polarization | IC50, µM | shares compounds with Rev-erbA mod;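 active means Compounds whose fitted half-maximal concentration for disrupting protein-DNA binding is below 10 micromolar; the record names Rev-erb in its text, so the target is in doubt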
Numbers stand for hits; n = inactive; x = no result shown. A selection: hits, their analogues and other compounds. The true share with any hit is near 1.5%. Unless noted, no stated cut-off is given here; in the data, active means IC50 below about 9 µM; inactive means the rest.

SMILES	NR2E3 ag-1	NR2E3 ag-2	Rev-erbA mod	PG9 binder	PG9 binder conf	PGV04 counter	Rev-erbA confirm	others
CCCC1CCC2(CCC(=O)N2CCSc2ccccc2)CC1 (stereo not given)	x	x	n	x	x	x	x
C=CCOC(=O)c1sc(NC(=O)c2ccc(OC)cc2)nc1C	n	n	39	18	22	39	25
Cc1ccc(S(=O)(=O)Nc2nc(-c3ccccc3)cs2)cc1	n	n	n	n	x	x	x
CCOc1ccc(OCCSc2nc3ccccc3c(=O)[nH]2)cc1	n	n	26	39	37	52	n
Cc1ccc(-n2c(SCC(=O)NCc3ccco3)nc3sc4c(c3c2=O)CC(C)(C)SC4)cc1	n	n	71	16	20	32	64	RORg DNA counter=5.6
CC(C)C(=O)Nc1cccc(C(=O)OCC(=O)c2ccc(Cl)cc2Cl)c1	n	n	19	53	40	58	n
O=C(Nc1ccc2oc(-c3ccccc3)nc2c1)c1ccncc1	n	n	n	n	x	x	x
COc1cc(OC)cc(-c2oc(=O)c3cc(OC)c(OC)cc3c2C#CCCO)c1	x	n	21	25	36	42	n
COc1ccc2cc(C)c(SCC(=O)Nc3cc(C)on3)nc2c1	n	n	109	34	46	64	33	RORg DNA counter=n
COc1ccc(C2CCCN2C(=O)Nc2ccc(C)c(C)c2)cc1OC (stereo not given)	n	n	n	n	x	x	x
Cc1onc(-c2ccccc2)c1C(=O)Nc1nc(-c2cc(F)ccc2F)cs1	n	n	55	52	50	65	65	RORg DNA counter=n
Cc1cccc(Cn2cc(COC(=O)N3CCCC3)nn2)c1	x	x	n	x	x	x	x
COc1ccccc1COC(=O)c1cccc(S(=O)(=O)N(C)Cc2ccccc2)c1	x	x	n	x	x	x	x
CCc1ccccc1NC(=O)COC(=O)c1c(C)nsc1NC	n	n	n	n	x	x	x
CCN1C(=O)C2(C(C(=O)c3ccc(C)o3)=C(O)C(=O)N2CCCN2CCOCC2)c2ccccc21 (stereo not given)	n	n	n	n	x	x	x
O=C(O)CNS(=O)(=O)c1ccc(Br)s1	n	n	n	n	x	x	x
CCOC(=O)c1c(NC(=O)COC(=O)CCOc2ccccc2C)sc(C(=O)NC)c1C	n	n	72	31	48	57	46	RORg DNA counter=n
CCCC1CCC2(CC1)CCC2OC(=O)Nc1cccc(C(F)(F)F)c1 (stereo not given)	x	x	n	x	x	x	x
CCC(=O)c1cn(CC(=O)Nc2cc(C)ccc2C)c2ccccc12	n	n	32	19	16	22	21
Cc1cccc2cc(C#N)c(SCC(=O)N3CCC(C)CC3)nc12	n	n	53	8.8	12	16	65	RORg DNA counter=n
CC(C)CN1C(=O)[C@@]2(CC(=O)N(C)C2c2ccccc2)c2cc(-n3cc(CCc4ccccc4)nn3)ccc21 (stereo not given in full)	x	x	n	x	x	x	x
Cc1ccc2nc(SCC(=O)Nc3cc(C)on3)c(C)cc2c1	n	n	40	18	26	44	21
CCc1ccc(NC(=O)CSc2nc3ncc(Br)cc3[nH]2)cc1	n	n	59	11	27	38	52	RORg DNA counter=n
O=C(CSc1nc2nc3c(cc2c(=O)n1-c1ccccc1)CCCC3)Nc1ccccc1	n	n	27	18	31	46	20
C[C@@H]1CC2C3C[C@H](F)C4=CC(=O)C=C[C@]4(C)[C@@]3(F)[C@@H](O)C[C@]2(C)[C@@]1(O)C(=O)CO (stereo not given in full)	x	x	n	x	x	x	x
N#Cc1ccccc1OCC(=O)Nc1ccc2c(c1)OCCO2	n	n	n	n	x	x	x
CCOC(=O)C1C[C@@H](O)C=CC1=O (stereo not given in full)	x	x	n	x	x	x	x
